Assay results published in ChEMBL document CHEMBL3112444, “Synthesis and anticancer activity of focused compound libraries from the natural product lead, oroidin” (2014).

Tests used:
[1] = Cytotoxicity against human U87 cells assessed as growth inhibition at 25 uM after 72 hrs by MTT assay relative to control; type: functional, U-87MG ATCC; conditions: U-87 MG, read-out: GI
Outline: (§1)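 Cells in logarithmic growth kept in DMEM with 10% FBS, 10 mM sodium bicarbonate, penicillin 100 IU/mL, glutamine 4 mM, at 37 °C under 5% CO2. Plated in duplicate at 2500–4000 cells/well. Compound (30 mM DMSO stock) added 24 h after plating. MTT read at 540 nm after 72 h exposure.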

[2] = Cytotoxicity against mouse SMA cells assessed as growth inhibition at 25 uM after 72 hrs by MTT assay relative to control; type: functional; conditions: read-out: GI; outline: as §1
[3] = Cytotoxicity against human MIA cells assessed as growth inhibition at 25 uM after 72 hrs by MTT assay relative to control; type: functional; conditions: read-out: GI; outline: as §1
[4] = Cytotoxicity against human SJ-G2 cells assessed as growth inhibition at 25 uM after 72 hrs by MTT assay relative to control; type: functional; conditions: SJ-G2, 72 h, read-out: GI; outline: as §1
[5] = Cytotoxicity against human BE(2)-C cells assessed as growth inhibition at 25 uM after 72 hrs by MTT assay relative to control; type: functional; conditions: read-out: GI; outline: as §1
DU-145 = experiment: Cytotoxicity against human DU145 cells assessed as growth inhibition at 25 uM after 72 hrs by MTT assay relative to control; type: functional; conditions: DU-145, 72 h, read-out: GI; outline: as §1
A-431 = experiment: Cytotoxicity against human A431 cells assessed as growth inhibition at 25 uM after 72 hrs by MTT assay relative to control; type: functional; conditions: A-431, 72 h, read-out: GI; outline: as §1
[6] = Cytotoxicity against human H460 cells assessed as growth inhibition at 25 uM after 72 hrs by MTT assay relative to control; type: functional; conditions: NCI-H460, 72 h, read-out: GI; outline: as §1
A2780 = experiment: Cytotoxicity against human A2780 cells assessed as growth inhibition at 25 uM after 72 hrs by MTT assay relative to control; type: functional; conditions: A2780, 72 h, read-out: GI; outline: as §1
MCF7 = experiment: Cytotoxicity against human MCF7 cells assessed as growth inhibition at 25 uM after 72 hrs by MTT assay relative to control; type: functional; conditions: MCF7, 72 h, read-out: GI; outline: as §1
SW480 = experiment: Cytotoxicity against human SW480 cells assessed as growth inhibition at 25 uM after 72 hrs by MTT assay relative to control; type: functional; conditions: SW480, 72 h, read-out: GI; outline: as §1
HT-29 = experiment: Cytotoxicity against human HT-29 cells assessed as growth inhibition at 25 uM after 72 hrs by MTT assay relative to control; type: functional; conditions: HT-29, 72 h, read-out: GI; outline: as §1

Row | SMILES | inhibition of growth at 25 µM [1] [%] | inhibition of growth at 25 µM [2] [%] | inhibition of growth at 25 µM [3] [%] | inhibition of growth at 25 µM [4] [%] | inhibition of growth at 25 µM [5] [%] | inhibition of growth at 25 µM (DU-145) [%] | inhibition of growth at 25 µM (A-431) [%] | inhibition of growth at 25 µM [6] [%] | inhibition of growth at 25 µM (A2780) [%] | inhibition of growth at 25 µM (MCF7) [%] | inhibition of growth at 25 µM (SW480) [%] | inhibition of growth at 25 µM (HT-29) [%]
1 | O=C(NCCc1ccc(O)cc1)c1ccc[nH]1 | 2 | < 1 | 6 | 11 | < 0 | < 0 | < 0 | 2 | 18 | 8 | 5 | 3
2 | O=C(NCCc1ccccc1)c1cc(Br)c(Br)[nH]1 | < 0 | 53 | 19 | 22 | 62 | < 0 | 7 | 19 | 58 | 70 | 1 | 46
3 | O=C(NCCCCc1ccccc1)c1cc(Br)c(Br)[nH]1 | < 0 | 40 | 34 | 14 | < 0 | 19 | 24 | 17 | 56 | 70 | < 0 | 41
4 | O=C(NCCc1ccc2ccccc2c1)c1cc(Br)c(Br)[nH]1 | < 0 | 17 | 21 | 10 | < 0 | 14 | 15 | 12 | 52 | 53 | < 0 | 28
5 | O=C(NCCCn1cccn1)c1cc(Br)c(Br)[nH]1 | < 0 | 6 | 3 | < 0 | 6 | 5 | 3 | 14 | 15 | 12 | < 0 | 4
6 | O=C(NCCc1ccccc1)c1ccc[nH]1 | 9 | 7 | < 0 | 2 | < 0 | 5 | 5 | 5 | 6 | 7 | 9 | 9
7 | COc1ccc(CNC(=O)c2ccc[nH]2)cc1 | < 0 | < 0 | 6 | < 0 | < 0 | 8 | < 0 | 2 | 6 | 5 | 10 | 3
8 | O=C(NCCc1ccc2ccccc2c1)c1ccc[nH]1 | < 1 | 16 | 20 | 8 | < 0 | 20 | 8 | 23 | 13 | 23 | 3 | 19
9 | O=C(NCCCn1cccn1)c1ccc[nH]1 | 9 | 8 | 19 | < 0 | 1 | 7 | 1 | 14 | 10 | 7 | 9 | 4
10 | Cc1nccn1CCCNC(=O)c1ccc[nH]1 | 3 | < 0 | 4 | < 0 | < 0 | 5 | < 0 | 3 | 1 | 8 | 7 | 5
11 | O=C(NCCc1c[nH]cn1)c1ccc[nH]1 | 6 | 0 | 7 | < 0 | < 0 | 5 | 3 | 0 | 11 | 1 | 1 | 11
12 | COc1ccc(CNC(=O)c2cc(Br)c(Br)[nH]2)cc1 | < 0 | 23 | 14 | 4 | < 0 | < 0 | 12 | 13 | 48 | 30 | < 0 | 14
13 | O=C(NCCCc1ccccc1)c1ccc[nH]1 | 11 | 8 | 10 | 0 | < 0 | < 0 | 1 | 13 | 10 | 21 | 7 | 16
14 | Cc1nccn1CCCNC(=O)c1cc(Br)c(Br)[nH]1 | < 0 | 11 | 15 | 10 | 20 | 28 | 11 | 22 | 21 | 36 | 26 | 10
15 | O=C(NCC(c1ccccc1)c1ccccc1)c1ccc[nH]1 | 14 | 15 | 32 | 53 | < 0 | 8 | 30 | 11 | 27 | 52 | < 0 | 29
16 | CCc1ccc(CCNC(=O)c2cc(Br)c(Br)[nH]2)cc1 | 6 | 79 | 31 | 22 | 20 | 7 | 22 | 23 | 67 | 88 | 5 | 81
17 | CCc1ccc(CCNC(=O)c2ccc[nH]2)cc1 | 0 | 8 | 12 | < 0 | < 0 | 1 | 0 | 3 | < 0 | 19 | < 0 | 22
18 | O=C(NCc1ccc(Cl)c(Cl)c1)c1ccc[nH]1 | 4 | 17 | < 0 | 11 | < 0 | < 0 | 6 | 14 | 15 | 7 | < 0 | 14
